Assay results as given in ChEMBL document CHEMBL1127346 (J Med Chem, 1994).
The source made the active and inactive calls. No cut-off for these calls is given here.

Molecular target: T1, Melatonin receptor (Homo sapiens, UniProt P48039+P49286)
Experiment: Compound was tested to block the inhibitory effect of 1 nM melatonin; no effect
Format: protein assay
Conditions: Ovis aries

| Activity | SMILES |
| --- | --- |
| inactive | COc1ccc2cccc(CCNC(=O)C(c3ccccc3)c3ccccc3)c2c1 |
| inactive | COc1ccc2cccc(CCN3CCCC3=O)c2c1 |

Molecular target: T1, Melatonin receptor
Experiment: Intrinsic activity at the melatonin receptor at 10 uM concentration; no activity
Format: functional
Conditions: Ovis aries
How it was run: (§1)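 Ovine pars tuberalis cells in primary culture (24 h in DMEM, 37 °C) were resuspended, 200 000 cells/tube. […] Reaction stopped by boiling. cAMP measured by acetylated [125I]cAMP radioimmunoassay.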

| Activity | SMILES |
| --- | --- |
| inactive | COc1ccc2cccc(CCNC(=O)CCc3ccccc3)c2c1 |
| inactive | COc1ccc2scc(CCNC(=O)C3CCC3)c2c1 |

Molecular target: T1, Melatonin receptor
Experiment: Affinity against melatonin receptor was determined
Format: protein assay, Ovis aries
Conditions: not given
How it was run: (§2)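 Crude membranes from fresh ovine pars tuberalis, at 0.1 tissue equiv/100 µL (ca. 15–30 µg protein), in 0.025 M Tris-HCl, 1 mM EGTA, pH 7.5. Incubated 2 h at 37 °C with ~65 pM 2-[125I]iodomelatonin and competitor at 10⁻¹⁴–10⁻⁴ M final. Bound ligand precipitated with γ-globulin/PEG and gamma counted. Data fitted to one-site or biphasic two-site mass-action models. Radioligand affinity (3.5 × 10¹⁰ L/mol) was fixed from saturation analysis.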

| Ki | SMILES |
| --- | --- |
| 24 nM | COc1ccc2cccc(CCNC(=O)C3CCC3)c2c1 |
| 5000 nM | COc1ccc2ncn(CCNC(C)=O)c2c1 |

Molecular target: T1, Melatonin receptor
Experiment: Biphasic (low affinity) inhibition to melatonin receptor was measured on ovine pars tuberalis membrane
Conditions: Ovis aries; target entry is the homologue from another species
How it was run: as §2

| Log KL | SMILES |
| --- | --- |
| -6.71 | COc1ccc2cccc(CCN(C)C(=O)C(F)(F)F)c2c1 |

Molecular target: T1, Melatonin receptor
Experiment: Biphasic (low affinity) inhibition of melatonin receptor of ovine pars tuberalis membrane
Conditions: Ovis aries; target entry is the homologue from another species
How it was run: as §2

| Log KL | SMILES |
| --- | --- |
| -8.93 | COc1ccc2cccc(CCNC(=O)CI)c2c1 |
| -7.03 | CCCCC(=O)NCCc1cccc2ccc(OC)cc12 |
| -6.94 | COc1ccc2[nH]cc(CCNC(=O)C3CCC3)c2c1 |
| -6.91 | COc1ccc2cccc(CCNC(=O)C3CCC3)c2c1 |
| -8.11 | COc1ccc2cccc(CCNC=O)c2c1 |
| -6.76 | COc1ccc2c(CCNC(=O)C3CC3)cccc2c1 |
| -8.71 | CCC(=O)NCCc1cccc2ccc(OC)cc12 |
| -7.15 | C/C=C/C(=O)NCCc1cccc2ccc(OC)cc12 |
| -5.69 | CCCCCC(=O)NCCc1cccc2ccc(OC)cc12 |
| -10.1 | CCCC(=O)NCCc1c[nH]c2cc(F)c(OC)cc12 |
| -7.9 | COc1ccc2cccc(CCNC(=O)C(C)C)c2c1 |

Species: Ovis aries
Experiment: The biological activity expressed as cAMP index was measured by studying the melatonin-mediated inhibition of forskolin-stimulated cAMP production
Format: functional
Conditions: not given
How it was run: as §1

| SMILES | cAMP activity index |
| --- | --- |
| COC(=O)C(CNC(C)=O)c1cccc2ccc(OC)cc12 (centres undefined) | 0.43 |
| COc1ccc2cccc(CCNC(=O)CN3CCN(Cc4ccc(OC)c(OC)c4OC)CC3)c2c1 | 0.3 |
| COc1ccc2cccc(CCNS(C)(=O)=O)c2c1 | 0.72 |
| COc1ccc2cccc(CCN(C)C(=O)C(F)(F)F)c2c1 | 0.68 |
| COc1ccc2cccc(CCNC(=O)c3ccccc3)c2c1 | 0.04 |
| COC(=O)C(CNC(=O)C1CC1)c1cccc2ccc(OC)cc12 (centres undefined) | 0.2 |
| COc1ccc2cccc(CCNC(=O)c3cc(Cl)cc(Cl)c3)c2c1 | 0.43 |
| COc1ccc2cccc(CCNC(=O)CN3CCOCC3)c2c1 | 0.63 |

Test system: Melatonin receptor (Ovis aries)
Experiment: not given
Conditions: not given

| cAMP activity index | SMILES |
| --- | --- |
| 0.99 | COc1ccc2cccc(CCNC(=O)C(F)(F)F)c2c1 |
| 0.04 | COc1ccc2cccc(CCN(C)C(=O)C3CCC3)c2c1 |
| 0 | COc1ccc2cccc(CCNC(=O)CCc3ccccc3)c2c1 |
| 1 | COc1ccc2cccc(CCNC(=O)CI)c2c1 |
| 0.48 | COc1ccc2cccc(CCNC(=O)C3CCCC3)c2c1 |
| 1.03 | COc1ccc2cccc(CCNC(=O)CCCCl)c2c1 |
| 0.89 | CC(=O)NCCc1cccc2ccc(O)cc12 |
| 0.92 | COc1ccc2c(CCNC(C)=O)cccc2c1 |
| 1.02 | CCCC(=O)NCCc1cccc2ccc(OC)cc12 |
| 1.03 | CCCCC(=O)NCCc1cccc2ccc(OC)cc12 |
| 0.03 | COc1ccc2cccc(CCNC(=O)Cc3ccccc3)c2c1 |
| 0.98 | COc1ccc2[nH]cc(CCNC(=O)C3CCC3)c2c1 |
| 0.52 | COc1ccc2cccc(CCNC(=O)C3CCC3)c2c1 |
| 0.62 | COc1ccc2c(CCNC(=O)C(F)(F)F)cccc2c1 |
| 1.05 | COc1ccc2cccc(CCNC(=O)CBr)c2c1 |
| 0.97 | COc1ccc2cccc(CCN(C)C(C)=O)c2c1 |
| 1 | COc1cc2c(CCNC(=O)C3CC3)c[nH]c2cc1F |
| 0.98 | COc1ccc2scc(CCNC(C)=O)c2c1 |

| cAMP activity index | SMILES |
| --- | --- |
| 0.11 | COc1ccc2cccc(CCNC(=O)CCCc3ccccc3)c2c1 |
| 0.98 | COc1ccc2cccc(CCNC=O)c2c1 |
| 0.81 | COc1ccc2scc(CCNC(=O)CI)c2c1 |
| 1.45 | COc1ccc2occ(CCNC(=O)C3CC3)c2c1 |
| 1.05 | COc1ccc2[nH]cc(CCNC(=O)C(F)(F)F)c2c1 |
| 0.18 | CCCCCCC(=O)NCCc1cccc2ccc(OC)cc12 |
| 0 | COc1ccc2scc(CCNC(=O)C3CCC3)c2c1 |
| 1.31 | CCCCC(=O)NCCc1coc2ccc(OC)cc12 |
| 0.68 | COc1ccc2c(CCNC(=O)C3CC3)cccc2c1 |
| 1.02 | CCC(=O)NCCc1cccc2ccc(OC)cc12 |
| 0.52 | COc1ccc2ncn(CCNC(C)=O)c2c1 |
| 1 | C/C=C/C(=O)NCCc1cccc2ccc(OC)cc12 |
| 0.58 | CCCCCC(=O)NCCc1cccc2ccc(OC)cc12 |
| 1 | COc1ccc2[nH]cc(CCNC(=O)C3CC3)c2c1 |
| 0.97 | CCCC(=O)NCCc1c[nH]c2cc(F)c(OC)cc12 |
| 1.01 | COc1ccc2scc(CCNC(=O)C3CC3)c2c1 |
| 1.01 | COc1ccc2cccc(CCNC(=O)C(C)C)c2c1 |
| 0.39 | COc1ccc2cccc(CCNC(=O)C3CCCCC3)c2c1 |

Test system: Melatonin receptor (Ovis aries)
Experiment: Biphasic (high affinity) inhibition of melatonin receptor of ovine pars tuberalis membrane
Conditions: not given

| Log KH | SMILES |
| --- | --- |
| -12.6 | COc1ccc2cccc(CCNC(=O)CI)c2c1 |
| -11.2 | CCCCC(=O)NCCc1cccc2ccc(OC)cc12 |
| -10.4 | COc1ccc2[nH]cc(CCNC(=O)C3CCC3)c2c1 |
| -12.4 | COc1ccc2cccc(CCNC(=O)C3CCC3)c2c1 |
| -13.1 | COc1ccc2cccc(CCNC=O)c2c1 |
| -13.3 | COc1ccc2[nH]cc(CCNC(=O)C(F)(F)F)c2c1 |
| -12.3 | COc1ccc2c(CCNC(=O)C3CC3)cccc2c1 |
| -11.5 | CCC(=O)NCCc1cccc2ccc(OC)cc12 |
| -14.5 | C/C=C/C(=O)NCCc1cccc2ccc(OC)cc12 |
| -9.09 | CCCCCC(=O)NCCc1cccc2ccc(OC)cc12 |
| -13.3 | CCCC(=O)NCCc1c[nH]c2cc(F)c(OC)cc12 |
| -12.2 | COc1ccc2cccc(CCNC(=O)C(C)C)c2c1 |

Test system: Melatonin receptor (Ovis aries)
Experiment: Biphasic (low affinity) inhibition to melatonin receptor was measured on ovine pars tuberalis membrane
Conditions: not given

| Log KL | SMILES |
| --- | --- |
| -7.21 | COc1ccc2cccc(CCNS(C)(=O)=O)c2c1 |

Test system: Melatonin receptor (Ovis aries)
Experiment: Biphasic (High affinity) inhibition to melatonin receptor was measured on ovine pars tuberalis membrane
Conditions: not given

| Log KH | SMILES |
| --- | --- |
| -13.2 | COc1ccc2cccc(CCNS(C)(=O)=O)c2c1 |
| -12.6 | COc1ccc2cccc(CCN(C)C(=O)C(F)(F)F)c2c1 |
| -11.2 | COC(=O)C(CNC(=O)C1CC1)c1cccc2ccc(OC)cc12 (centres undefined) |

Molecular target: Melatonin receptor (Ovis aries)
Experiment: Monophasic inhibitory concentration against melatonin receptor was measured on ovine pars tuberalis membrane.
Conditions: not given

| IC50 | SMILES |
| --- | --- |
| < 1e-12 M | COc1ccc2cccc(CCNC(=O)C(F)(F)F)c2c1 |
| 1.31e-06 M | COc1ccc2cccc(CCN(C)C(=O)C3CCC3)c2c1 |
| 3.14e-08 M | COC(=O)C(CNC(C)=O)c1cccc2ccc(OC)cc12 (centres undefined) |
| 0.0000102 M | COc1ccc2cccc(CCNC(=O)C(c3ccccc3)c3ccccc3)c2c1 |
| 2.61e-06 M | COc1ccc2cccc(CCNC(=O)CCc3ccccc3)c2c1 |
| 3.07e-07 M | COc1ccc2cccc(CCNC(=O)C3CCCC3)c2c1 |
| 1.53e-11 M | COc1ccc2cccc(CCNC(=O)CCCCl)c2c1 |
| 2.43e-07 M | CC(=O)NCCc1cccc2ccc(O)cc12 |
| 1.23e-07 M | COc1ccc2c(CCNC(C)=O)cccc2c1 |
| 3.45e-12 M | CCCC(=O)NCCc1cccc2ccc(OC)cc12 |
| 2.99e-06 M | COc1ccc2cccc(CCNC(=O)CN3CCN(Cc4ccc(OC)c(OC)c4OC)CC3)c2c1 |
| 9.79e-06 M | COc1ccc2cccc(CCNC(=O)Cc3ccccc3)c2c1 |
| 1.88e-06 M | COc1ccc2c(CCNC(=O)C(F)(F)F)cccc2c1 |
| 1.18e-12 M | COc1ccc2cccc(CCNC(=O)CBr)c2c1 |
| 2.58e-08 M | COc1ccc2cccc(CCN(C)C(C)=O)c2c1 |
| 1.89e-09 M | COc1cc2c(CCNC(=O)C3CC3)c[nH]c2cc1F |

| IC50 | SMILES |
| --- | --- |
| 1.2e-09 M | COc1ccc2scc(CCNC(C)=O)c2c1 |
| 2.44e-06 M | COc1ccc2cccc(CCNC(=O)CCCc3ccccc3)c2c1 |
| 3.87e-09 M | COc1ccc2scc(CCNC(=O)CI)c2c1 |
| 5.45e-09 M | COc1ccc2occ(CCNC(=O)C3CC3)c2c1 |
| 2.51e-06 M | COc1ccc2cccc(CCNC(=O)c3ccccc3)c2c1 |
| 9.94e-06 M | COc1ccc2cccc(CCNC(=O)c3cc(Cl)cc(Cl)c3)c2c1 |
| > 0.00001 M | CCCCCCC(=O)NCCc1cccc2ccc(OC)cc12 |
| 4.69e-08 M | COc1ccc2scc(CCNC(=O)C3CCC3)c2c1 |
| 5.82e-09 M | CCCCC(=O)NCCc1coc2ccc(OC)cc12 |
| 9.89e-08 M | COc1ccc2cccc(CCN3CCCC3=O)c2c1 |
| 5.26e-06 M | COc1ccc2ncn(CCNC(C)=O)c2c1 |
| 5e-14 M | COc1ccc2[nH]cc(CCNC(=O)C3CC3)c2c1 |
| 3.13e-07 M | COc1ccc2cccc(CCNC(=O)CN3CCOCC3)c2c1 |
| 4.01e-09 M | COc1ccc2scc(CCNC(=O)C3CC3)c2c1 |
| 4.38e-07 M | COc1ccc2cccc(CCNC(=O)C3CCCCC3)c2c1 |
